Results: ChEMBL document CHEMBL2331329, “Synthesis and biological evaluation of 2-(alkoxycarbonyl)-3-anilinobenzo[b]thiophenes and thieno[2,3-b]pyridines as new potent anticancer agents” (J Med Chem, 2013)
pIC50: −log10 of the molar value. One block for each molecule: values may come before it.

Legend:
HL-60 = assay: Cytotoxicity against human HL60 cells after 72 hrs by MTT assay; type: functional, cell-based; details: HL-60, 72 h
A549 = assay: Cytotoxicity against human A549 cells after 72 hrs by MTT assay; type: functional, cell-based; details: A549, 72 h
HT-29 = assay: Cytotoxicity against human HT-29 cells after 72 hrs by MTT assay; type: functional, cell-based; details: HT-29, 72 h
[1] = Cytotoxicity against human SEM cells after 72 hrs by MTT assay; type: functional, cell-based
Method in brief: (§1)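 Cells plated at 8 × 10^3 per well, 18 h at 37 °C, 5% CO2, then fresh medium with graded compound concentrations (DMSO ≤0.25%) for 72 h. Jurkat, SEM, HL-60 grown in RPMI-1640; A549, HeLa, HT-29, MCF-7 in DMEM; 10% FBS with penicillin/streptomycin. MTT viability read-out; IC50 vs 0.25% DMSO controls; mean ± SE of at least three independent experiments.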

HeLa = assay: Cytotoxicity against human HeLa cells after 72 hrs by MTT assay; type: functional, cell-based
Jurkat = assay: Cytotoxicity against human Jurkat cells after 72 hrs by MTT assay; type: functional, cell-based; method in brief: as §1
MCF7 = assay: Cytotoxicity against human MCF7 cells after 72 hrs by MTT assay; type: functional, cell-based; details: MCF7, 72 h
[2] = Cytotoxicity against human A549-T12 cells after 72 hrs by MTT assay; type: functional, cell-based; details: A549, 72 h
Method in brief: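 Mean ± SE of at least three independent experiments. Resistance ratio = IC50 in resistant line/IC50 in nonresistant line.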

CCRF-CEM [3] = assay: Cytotoxicity against human CEM cells after 72 hrs by MTT assay; type: functional, cell-based
Method in brief: (§2)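 MTT viability test: 8 × 10^3 cells per well settled 18 h at 37 °C, 5% CO2, then given fresh medium with compound (from 10 mM DMSO stocks, final DMSO ≤0.25%) for 72 h. […] CEMVbl-100 is a vinblastine-selected P-gp line; LoVoDoxo is grown in Ham's F12 with 0.1 μg/mL doxorubicin. Resistance index = resistant IC50/parental IC50.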

CCRF-CEM [4] = assay: Resistance index, ratio of IC50 for human CEM/VBL100 cells to IC50 for human CEM cells; type: functional; method in brief: as §2
[5] = Cytotoxicity against human CEM/VBL100 cells after 72 hrs by MTT assay; type: functional, cell-based; details: CEM/VBL100, 72 h; method in brief: as §2
Bos taurus [6] = species on record: Bos taurus; assay: Displacement of [3H]colchicine from bovine brain tubulin at 5 uM after 20 mins by turbidimetric analysis
Bos taurus [7] = species on record: Bos taurus; assay: Displacement of [3H]colchicine from bovine brain tubulin at 1 uM after 20 mins by turbidimetric analysis
[8] = Inhibition of bovine brain tubulin polymerization after 20 mins by turbidimetric analysis; set-up: species or system Bos taurus
Method in brief: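 Bovine brain tubulin (10 μM) preincubated with varying compound concentrations in glutamate buffer at 30 °C, chilled to 0 °C, 0.4 mM GTP added, then warmed to 30 °C in a recording spectrophotometer.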

[9] = Antitumor activity against mouse BNL 1ME A.7R.1 cells xenografted in Balb/c mouse assessed as reduction in tumor growth at 5 mg/kg, ip QD for 7 days; type: functional; set-up: scale not given: the % may be the effect or the level left; details: route intraperitoneal
Method in brief: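 Male Balb/c mice, 8 weeks old, given 10^7 syngeneic BNL 1ME A.7R.1 hepatoma cells subcutaneously in the dorsal region in 200 μL PBS. Randomised to groups of five. Dosed intraperitoneally once daily for 7 days at 5 mg/kg in 0.9% NaCl with 5% PEG 400 and 0.5% Tween 80, against vehicle and CA-4P. Tumours measured daily by caliper, V = AB2/2; body weight recorded. Mean ± SEM.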

Compound: COC(=O)c1sc2ccc(C)cc2c1Nc1cc(OC)c(OC)c(OC)c1
pIC50 (HL-60): 5.33
pIC50 (A549): 5.55
pIC50 (HT-29): 6.52
pIC50 [1]: 6.73
pIC50 (HeLa): 6.40
pIC50 (Jurkat): 6.14
pIC50 (MCF7): 6.27

Compound: CC(=O)O[C@H]1C(=O)[C@@]2(C)[C@H]([C@H](OC(=O)c3ccccc3)[C@]3(O)C[C@H](OC(=O)[C@H](O)[C@@H](NC(=O)c4ccccc4)c4ccccc4)C(C)=C1C3(C)C)[C@]1(OC(C)=O)CO[C@@H]1C[C@@H]2O [PACLITAXEL]
pIC50 [2]: 7.03

Compound: CC[C@]1(O)C[C@@H]2CN(CCc3c([nH]c4ccccc34)[C@@](C(=O)OC)(c3cc4c(cc3OC)N(C)[C@H]3[C@@](O)(C(=O)OC)[C@H](OC(C)=O)[C@]5(CC)C=CCN6CC[C@]43[C@@H]65)C2)C1 [VINBLASTINE]
pIC50 (CCRF-CEM [3]): 8.70
Ratio IC50 (CCRF-CEM [4]): 105
pIC50 [5]: 6.68

Compound: COc1ccc(/C=C\c2cc(OC)c(OC)c(OC)c2)cc1O [COMBRETASTATIN A4]
pIC50 [1]: 8.30

Compound: COC(=O)c1sc2c(C)cccc2c1Nc1cc(OC)c(OC)c(OC)c1
pIC50 (HL-60): 5.37
pIC50 (A549): 5.41
pIC50 (HT-29): 6.26
pIC50 [1]: 5.79
pIC50 (HeLa): 5.76
pIC50 (MCF7): 5.34

inhibition (Bos taurus [6]): 94%
inhibition (Bos taurus [7]): 77%
pIC50 [8]: 6.09
Compound: CCOC(=O)c1sc2cc(OC)ccc2c1Nc1cc(OC)c(OC)c(OC)c1
pIC50 (HL-60): 7.50
pIC50 (A549): 8.05
pIC50 [1]: 7.99
pIC50 (HeLa): 9.25
pIC50 (Jurkat): 8.48
pIC50 (MCF7): 8.25

inhibition (Bos taurus [6]): 95%
inhibition (Bos taurus [7]): 71%
pIC50 [8]: 5.92
Compound: COC(=O)c1sc2cc(C)ccc2c1Nc1cc(OC)c(OC)c(OC)c1
pIC50 (HL-60): 7.69
pIC50 (A549): 7.97
pIC50 (HT-29): 8.72
pIC50 [1]: 9.15
pIC50 (HeLa): 9.51
pIC50 (Jurkat): 9.22
pIC50 (MCF7): 8.92

Compound: CCOC(=O)c1sc2ncccc2c1Nc1cc(OC)c(OC)c(OC)c1
pIC50 (HL-60): 5.21
pIC50 (A549): 5.15
pIC50 (HT-29): 5.65
pIC50 [1]: 5.73
pIC50 (HeLa): 5.68
pIC50 (Jurkat): 5.07
pIC50 (MCF7): 5.28

Compound: COc1ccc(/C=C\c2cc(OC)c(OC)c(OC)c2)cc1OP(=O)([O-])[O-].[Na+].[Na+] [FOSBRETABULIN DISODIUM]
Activity [9]: 44.5%
